Source: ChEMBL document CHEMBL4376878, “Potent Thiophene Antagonists of Human Complement C3a Receptor with Anti-Inflammatory Activity” (J Med Chem, 2020)
Calls of active or inactive are those of the source. The rule behind the calls is not given here.

Assays:
[1] = target: T1, C3a anaphylatoxin chemotactic receptor (Homo sapiens) (UniProt Q16581); assay: Potency index, ratio of SB290157 IC50 to test compound IC50 for antagonist activity at C3a receptor in human LAD2 cells assessed as inhibition of C3a-induced beta-hexosaminidase release; type: cell-based
T1 sequence (whole entry): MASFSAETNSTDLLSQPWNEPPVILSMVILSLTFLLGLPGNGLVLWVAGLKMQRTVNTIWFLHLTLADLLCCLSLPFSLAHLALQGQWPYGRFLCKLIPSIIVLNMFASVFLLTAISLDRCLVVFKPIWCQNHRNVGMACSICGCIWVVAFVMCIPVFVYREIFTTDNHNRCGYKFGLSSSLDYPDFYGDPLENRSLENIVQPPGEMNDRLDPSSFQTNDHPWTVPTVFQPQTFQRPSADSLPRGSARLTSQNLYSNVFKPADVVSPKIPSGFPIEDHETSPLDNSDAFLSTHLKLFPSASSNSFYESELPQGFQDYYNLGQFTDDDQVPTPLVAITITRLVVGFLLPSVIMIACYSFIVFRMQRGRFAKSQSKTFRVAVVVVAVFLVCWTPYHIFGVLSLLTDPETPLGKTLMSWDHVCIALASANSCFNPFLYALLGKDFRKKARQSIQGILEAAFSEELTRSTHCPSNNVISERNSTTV

[2] = AUC (0 to 8 hrs) in Wistar rat at 1 mg/kg, iv by LC-MS/MS analysis; type: ADME, organism-based; design: time < 8 hr, dose 1 mg/kg, route intravenous; settings: in vivo
How it was run: (§1)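 Male Wistar rats with jugular vein catheter, fasted overnight; dosed p.o. by gavage in olive oil or i.v. via catheter in 50% DMSO. Blood drawn from conscious unrestrained rats 5 min before dosing, then 5, 15, 30 min and 1–8 h after. Volume replaced with heparinized saline. Rats fed after 4 h sample. n = 3 per route.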

Rattus norvegicus [3] = assay: Antiinflammatory activity in Wistar rat model of BR103-induced paw edema assessed as reduction in number of ED1-positive macrophages at 10 mg/kg, po administered via gavage pretreated for 2 hrs followed by BR103 challenge and measured after 30 mins by immunohistochemical analysis; type: functional, organism-based
How it was run: (§2)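 Male Wistar rats 7–8 weeks old, given 10 mg/kg p.o. in olive oil 2 h before i.pl. BR103 (350 μg/paw). Sham/control received olive oil. Left paw plantar tissue taken 30 min after agonist and fixed in formalin. Frozen 5 μm sections stained with alcian blue/safranin O, or immunostained for tryptase, histamine or ED1. Positive cells quantified; n = 5 per group, one-way ANOVA.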

Rattus norvegicus [4] = assay: Antiinflammatory activity in Wistar rat model of BR103-induced paw edema assessed as reduction in Il6 gene expression at 10 mg/kg, po administered via gavage pretreated for 2 hrs followed by BR103 challenge and measured after 30 mins by SYBR green dye based RT-PCR analysis; type: functional, organism-based
How it was run: (§3)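 Rats given 10 mg/kg p.o. in olive oil 2 h before i.pl. BR103 (350 μg/paw). Paws collected 0.5 h after agonist and homogenized in TRIsure for RNA. qPCR run in duplicate, normalized to Hprt, with fold change relative to sham. n = 3–5 male Wistar rats per group.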

[5] = target: T1, C3a anaphylatoxin chemotactic receptor (Homo sapiens); assay: Potency index, ratio of SB290157 IC50 to test compound IC50 for antagonist activity at C3a receptor in human MDM cells; type: cell-based
Rattus norvegicus [6] = assay: Antiinflammatory activity in Wistar rat model of BR103-induced paw edema assessed as reduction in Cd244 gene expression at 10 mg/kg, po administered via gavage pretreated for 2 hrs followed by BR103 challenge and measured after 30 mins by SYBR green dye based RT-PCR analysis; type: functional, organism-based; how it was run: as §3
Rattus norvegicus [7] = assay: Antiinflammatory activity in Wistar rat model of BR103-induced paw edema assessed as inhibition of activation/degranulation of mast cells at 10 mg/kg, po administered via gavage pretreated for 2 hrs followed by BR103 challenge and measured after 30 mins by tryptase staining-based microscopic analysis; type: functional, organism-based; how it was run: as §2
[8] = Stability of the compound in rat plasma at 1 mM measured after 4 hrs by LC-MS analysis; type: ADME, cell-free
How it was run: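 Compound added to rat plasma from 1 mM DMSO stock (stock concentration) and incubated at 37 °C. Samples taken at 0, 5, 15, 30, 60, 120 and 240 min, quenched in MeCN/H₂O 9:1, centrifuged and analyzed by LC-MS. Plasma activity checked with SLIGRL-NH₂.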

Rattus norvegicus [9] = assay: Antiinflammatory activity in Wistar rat model of BR103-induced paw edema assessed as reduction in Ccl2 gene expression at 10 mg/kg, po administered via gavage pretreated for 2 hrs followed by BR103 challenge and measured after 30 mins by SYBR green dye based RT-PCR analysis; type: functional, organism-based; how it was run: as §3
[10] = AUC (0 to 8 hrs) in Wistar rat at 10 mg/kg, po by LC-MS/MS analysis; type: ADME, organism-based; design: dose 10 mg/kg, time < 8 hr, route oral; settings: in vivo; how it was run: as §1
[11] = Elimination half-life in Wistar rat at 1 mg/kg, iv by LC-MS/MS analysis; type: ADME, organism-based; settings: in vivo, read-out: beta t1/2; how it was run: as §1
Rattus norvegicus [12] = assay: Antiinflammatory activity in Wistar rat model of BR103-induced paw edema assessed as reduction in hind paw swelling at 10 to 30 mg/kg, po administered via gavage pretreated for 2 hrs followed by BR103 challenge and measured after 30 mins by digital caliper method
[13] = Volume of distribution in Wistar rat at 1 mg/kg, iv by LC-MS/MS analysis; type: ADME, organism-based; settings: in vivo; how it was run: as §1
Rattus norvegicus [14] = assay: Antiinflammatory activity in Wistar rat model of BR103-induced paw edema assessed as reduction in Il10 gene expression at 10 mg/kg, po administered via gavage pretreated for 2 hrs followed by BR103 challenge and measured after 30 mins by SYBR green dye based RT-PCR analysis; type: functional, organism-based; how it was run: as §3
Rattus norvegicus [15] = assay: Antiinflammatory activity in Wistar rat model of BR103-induced paw edema assessed as reduction in hind paw swelling at 10 mg/kg, po administered via gavage pretreated for 2 hrs followed by BR103 challenge and measured after 30 mins by digital caliper method relative to control; type: functional; design: scale not given: the % may be the effect or the level left
How it was run: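 Male Wistar rats were given antagonist at 10 mg/kg by oral gavage in olive oil 2 h before intraplantar BR103 (350 μg in 100 μL of 5% DMSO). Sham paws received vehicle; sham and control rats received olive oil only. Paw thickness and width were measured with digital calipers at 0, 0.5, 1 and 2 h after agonist; n = 3 per group.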

[16] = target: T1, C3a anaphylatoxin chemotactic receptor (Homo sapiens); assay: (§4) Antagonist at C3a receptor in human LAD2 cells assessed as inhibition of C3a-induced beta-hexosaminidase release preincubated for 30 mins followed by C3a addition; type: cell-based
How it was run: (§5)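 LAD2 mast cells grown with SCF, 1 × 10⁴ cells/well seeded overnight and presensitized overnight with IgE (100 ng/mL). Compounds preincubated 30 min at 37 °C in 0.1 M HEPES pH 7.4, then C3a added and β-hexosaminidase release measured. IC50 is concentration inhibiting 50% of release induced by 100 nM C3a; n ≥ 3.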

[17] = target: T2, C3a anaphylatoxin chemotactic receptor (Homo sapiens, UniProt Q16581); assay: as §4; type: cell-based; how it was run: as §5
T2 sequence (Q16581 whole entry): T1 sequence (whole entry)

Rattus norvegicus [18] = assay: Antiinflammatory activity in Wistar rat model of BR103-induced paw edema assessed as reduction in hind paw swelling at 10 mg/kg, po administered via gavage pretreated for 4 hrs followed by BR103 challenge and measured after 30 mins by digital caliper method relative to control; type: functional, organism-based
How it was run: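 Male Wistar rats given 10 mg/kg p.o. in olive oil at 0.5, 1, 2 or 4 h before i.pl. BR103 (350 μg in 100 μL 5% DMSO). Control rats received olive oil. Paw thickness and width measured by digital calipers at 0 and 0.5 h after agonist. n = 3–5 per group, one-way ANOVA.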

Cc1cc(C(c2ccc(Cl)cc2)c2ccc(Cl)cc2)sc1C(=O)N[C@@H](CCCNC(=N)N)C(=O)O
Ratio IC50 [1]: 100
AUC(0-t) at 8 h [2]: 3800 ng·h/mL
Activity (Rattus norvegicus [3]): Active
Activity (Rattus norvegicus [4]): Active
Ratio IC50 [5]: 100
Activity (Rattus norvegicus [6]): Active
Activity (Rattus norvegicus [7]): Active
Stability [8]: Stable
Activity (Rattus norvegicus [9]): Active
AUC(0-t) at 8 h [10]: 478 ng·h/mL
half-life [11]: 3.18 h
Activity (Rattus norvegicus [12]): inactive
Vd [13]: 0.1 L
Activity (Rattus norvegicus [14]): Active
Activity (Rattus norvegicus [15]): 65%
inhibition [16]: Dose-dependent effect
IC50 [17]: 8 nM
Activity (Rattus norvegicus [18]): Active
